We go through one compound from ChEMBL document CHEMBL1128460, “Design, synthesis, and structure-activity relationships of a new series of alpha-adrenergic agonists: spiro[(1,3-diazacyclopent-1-ene)-5,2'-(1',2',3',4'- tetrahydronaphthalene)]” (J Med Chem, 1995).

For experiment [1], the species on record is Canis familiaris. Briefly: Effective concentration for the agonist in the isolated blood vessel using in vitro saphenous vein. The experiment is classed as functional. The settings on record: Canis lupus familiaris. An outline of the steps: (§1)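 Vessel segments from mongrel dogs (15–25 kg) anesthetized with pentobarbital (30 mg/kg iv), mounted for isometric tension in physiological saline. Equilibrated 90 min with bath changes every 30 min, rauwolscine (10^-7 M) present throughout. Primed with KCl (100 mM), then phenylephrine (1 µM). Agonist concentration–response curves run at half-log steps, giving EC50 (µM) and Emax as % of phenylephrine maximum; mean ±SD.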

For experiment [2], the species on record is Canis familiaris. Briefly: Maximal contractile response obtained with the agonist (expressed as a percentage of the maximal contraction to phenylephrine in the dog femoral artery). The experiment is classed as functional, Canis lupus familiaris. An outline of the steps: as §1
Experiment [3] is filed under the species Canis familiaris. Description: Maximal contractile response obtained with the agonist (expressed as a percentage of the maximal contraction to phenylephrine in the dog saphenous vein). The class given is functional, Canis lupus familiaris. An outline of the steps: as §1
Experiment [4] concerns the target T1, Adrenergic receptor alpha (Rattus norvegicus) (UniProt P15823+P23944+P43140+P22086+P19328+P22909). Description: Alpha adrenergic activity was evaluated as concentration (iv) which increases the arterial pressure by 20 mmHg in the pithed rat. Conditions: Artery. The experiment is classed as functional, organism-based.
The nature of experiment [5]: ratio of C20 obtained in the absence or presence of [C20 ( 0.1 mg of prazosin ) / C20 (control)]. The experiment is classed as functional. An outline of the steps:
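Pithed rats pretreated with tertatolol (100 mg/kg), then 10 min later with prazosin (100 µg/kg). Cumulative iv agonist doses given another 10 min later at 20 s intervals. Arterial pressure recorded, C20 (dose giving +20 mmHg) determined. Ratio calculated as C20(prazosin)/C20(control); 3–6 determinations.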

Experiment [6] in a line: ratio of C20 obtained in the absence or presence of [C20 (1 mg of yohimbine.) / C20 (control)]. The experiment is classed as functional. An outline of the steps: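 Pithed rat arterial pressure assay with tertatolol (100 mg/kg) pretreatment, then yohimbine (1 mg/kg) 10 min later. Cumulative iv agonist doses given at 20 s intervals after a further 10 min, C20 (+20 mmHg dose) obtained. Ratio expressed as C20(yohimbine)/C20(control); 3–6 determinations.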

Experiment [7] in a line: Ratio of C20 (pithed rat) to that of EC50(saphenous vein). The experiment is classed as functional.
Experiment [8] concerns the target T1, Adrenergic receptor alpha (Rattus norvegicus). Briefly: Alpha adrenergic activity was evaluated as maximal pressure response caused by agonist, expressed in mmHg (the maximum obtained with phenylephrine is 150 mmHg). The class given is functional.

Each structure is given as a SMILES string.

For `C1=NCC2(CCc3cc4c(cc3C2)CCC4)N1` (stereo not drawn), in experiment [1], the EC50 (as a rule, the concentration giving half of the maximal effect) turned out to be 70 nM. In addition, the Emax in experiment [2] is given as 0; in experiment [3], 17. In experiment [4], this compound returned a C20 of 74 µg/kg. Besides, the Ratio in experiment [5] was 1.1; in experiment [6] it was 5; in experiment [7], 1057. This compound gave a Max in experiment [8] of 68 mmHg.
